Legend:
[1] = tested on: Human immunodeficiency virus 1; assay: Inhibitory concentration required to inhibit HIV-induced cytopathicity in CEM-4 cells by 50% based in the MTT assay; format: functional, organism-based; conditions: Human immunodeficiency virus 1, CEM-4
[2] = tested on: E6SM; assay: Minimum cytotoxic concentration required to cause a microscopically detectable alteration of normal cell morphology in E6SM cells; format: functional, Homo sapiens
Procedure, shortened: (§1)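 Uninfected E6SM, HeLa or Vero cells were exposed to compound and examined by microscopy. MCC is the lowest concentration causing a detectable alteration of normal cell morphology.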

[3] = tested on: Vaccinia virus; assay: Concentration required to inhibit Vaccinia induced cytopathicity in E6SM cells by 50%; format: functional, organism-based; conditions: Orthopoxvirus vaccinia
[4] = tested on: Vesicular stomatitis virus; assay: Concentration required to inhibit vesicular stomatitis induced cytopathicity in E6SM cells by 50%; format: functional, organism-based
[5] = tested on: HEL; assay: Minimum cytotoxic concentration required to cause a microscopically detectable alteration of normal cell morphology in HEL cells; format: functional, Homo sapiens
[6] = tested on: Human betaherpesvirus 5; assay: Concentration required to inhibit HCMV(AD169) induced cytopathicity in HEL cells by 50%; format: functional, organism-based; conditions: Human betaherpesvirus 5, HEL
Procedure, shortened: (§2)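 Virus was added to the cell monolayers in the presence of compound. Incubation continued until the viral cytopathic effect was scored. IC50 is the concentration that reduced virus-induced cytopathicity by 50%.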

[7] = tested on: Human betaherpesvirus 5; assay: Concentration required to inhibit HCMV(Davis) induced cytopathicity in HEL cells by 50%; format: functional, organism-based; conditions: Human betaherpesvirus 5, HEL; procedure, shortened: as §2
[8] = tested on: HeLa; assay: Minimum cytotoxic concentration required to cause a microscopically detectable alteration of normal cell morphology in HeLa cells; format: functional, Homo sapiens; procedure, shortened: as §1
[9] = tested on: Coxsackievirus; assay: Concentration required to inhibit Coxsackie induced cytopathicity in HeLa cells by 50%; format: functional, organism-based; procedure, shortened: as §2
[10] = tested on: Poliovirus 1; assay: Concentration required to inhibit Polio-1 induced cytopathicity in HeLa cells by 50%; format: functional, organism-based; conditions: Enterovirus C
[11] = tested on: Human immunodeficiency virus 1; assay: Concentration required to inhibit by 50% syncytium formation between MOLT-4 cells and HIV-1(IIIB); format: functional, organism-based; conditions: Human immunodeficiency virus 1, MOLT-4
Procedure, shortened: (§3)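 Uninfected MOLT-4 cells were co-cultured with HUT-78 cells chronically infected with HIV-1 (IIIB) or HIV-2 (ROD), in the presence of compound. The end point was syncytium formation, and IC50 is the concentration giving 50% inhibition. Values are means of two separate experiments.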

[12] = tested on: MT4; assay: Concentration required to reduce the viability of mock-infected MT-4 cells by 50%; format: functional; conditions: Homo sapiens
Procedure, shortened: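 Mock-infected MT-4 cells were exposed to compound. CC50 is the concentration that reduced cell viability by 50%. Values are means of two separate experiments.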

[13] = tested on: Human immunodeficiency virus 1; assay: Concentration required to inhibit HIV-1 induced cytopathicity in MT-4 cells by 50%; format: functional, organism-based; conditions: Human immunodeficiency virus 1, MT4
Procedure, shortened: (§4)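 MT-4 cells were infected with HIV-1 (strain HTLV-IIIB/LAI) or HIV-2 (strain LAV-2 ROD) and exposed to compound. IC50 is the concentration that inhibited HIV-induced cytopathicity by 50%. Values are means of two separate experiments.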

[14] = tested on: Human immunodeficiency virus 2; assay: Concentration required to inhibit HIV-2 induced cytopathicity in MT-4 cells by 50%; format: functional, organism-based; conditions: Human immunodeficiency virus 2, MT4; procedure, shortened: as §4
[15] = tested on: Human immunodeficiency virus 2; assay: Concentration required to inhibit by 50% syncytium formation between MOLT-4 cells and HIV-2 (ROD) infected HUT-78 cells; format: functional, organism-based; conditions: Human immunodeficiency virus 2, MOLT-4; procedure, shortened: as §3
[16] = tested on: Vero; assay: Minimum cytotoxic concentration required to cause a microscopically detectable alteration of normal cell morphology in Vero cells; format: functional, Chlorocebus sabaeus; procedure, shortened: as §1
[17] = tested on: Junin virus; assay: Concentration required to inhibit Junin induced cytopathicity in Vero cells by 50%; format: functional, organism-based; conditions: Mammarenavirus juninense
[18] = tested on: Sindbis virus; assay: Concentration required to inhibit Sindbis induced cytopathicity in Vero cells by 50%; format: functional, organism-based; procedure, shortened: as §2
[19] = tested on: Tacaribe virus; assay: Concentration required to inhibit Tacaribe induced cytopathicity in Vero cells by 50%; format: functional, cell-based; conditions: Mammarenavirus tacaribeense
[20] = tested on: Human respirovirus 3; assay: Concentration required to inhibit parainfluenza-3 induced cytopathicity in Vero cells by 50%; format: functional, organism-based; conditions: Human respirovirus 3, Vero; procedure, shortened: as §2
[21] = tested on: Mammalian orthoreovirus 1; assay: Concentration required to inhibit reovirus-1 induced cytopathicity in Vero cells by 50%; format: functional, organism-based; conditions: Mammalian orthoreovirus 1, Vero; procedure, shortened: as §2
[22] = tested on: Semliki Forest virus; assay: Concentration required to inhibit forest induced cytopathicity in Vero cells by 50%; format: functional, organism-based; procedure, shortened: as §2
[23] = tested on: CEM-4; assay: Cytotoxic concentration required to reduce the viability of uninfected cells by 50% after 5 days of incubation in the presence on CEM-4 cells.; format: functional; conditions: Homo sapiens, CEM-4, 120 h
Procedure, shortened: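 Uninfected CEM-4 cells were incubated with compound for 5 days. CC50 is the concentration that reduced viability by 50%. Values average at least two separate experiments.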

[24] = tested on: Human alphaherpesvirus 2; assay: Concentration required to inhibit HSV-2(G) induced cytopathicity in E6SM cells by 50%; conditions: Human alphaherpesvirus 2, E6SM
[25] = tested on: Human alphaherpesvirus 1; assay: Concentration required to inhibit HSV-1(KOS) induced cytopathicity in E6SM cells by 50%; conditions: Human alphaherpesvirus 1, E6SM
[26] = tested on: Human alphaherpesvirus 1; assay: Concentration required to inhibit HSV-1 TK-(B2006) induced cytopathicity in E6SM cells by 50%; conditions: Human alphaherpesvirus 1, E6SM

For `CCCCCCCCCCCCSCCCCCCCCCCCCCCCCCCCCCCCCCCCCCCCCC(=O)N(CC)CCCCCCCCCCC(=O)[O-].[Na+]`, which IC50 [1] is on record?
Its IC50 is > 11 µg/mL.

What about the MMC [2] of the same compound?
Its MMC is 100 µg/mL.

What about the IC50 [3] of the same compound?
Its IC50 is > 40 µg/mL.

What about the IC50 [4] of the same compound?
The IC50 was > 40 µg/mL.

And the MMC [5]?
The MMC was >50 µg/mL.

What about the IC50 [6] of the same compound?
Its IC50 is 9 µg/mL.

What about the IC50 [7] of the same compound?
Its IC50 is 9 µg/mL.

And the MMC [8]?
The MMC was >200 µg/mL.

And the IC50 [9]?
The IC50 was > 200 µg/mL.

And the IC50 [10]?
The IC50 was > 200 µg/mL.

And the IC50 [11]?
Its IC50 is 30 µg/mL.

And the CC50 [12]?
The CC50 was 30 µg/mL.

And the IC50 [13]?
The IC50 was > 16 µg/mL.

What about the IC50 [14] of the same compound?
The IC50 was > 29 µg/mL.

And the IC50 [15]?
The IC50 was 50 µg/mL.

And the MMC [16]?
The MMC was >200 µg/mL.

And the IC50 [17]?
Its IC50 is 20 µg/mL.

And the IC50 [18]?
The IC50 was > 200 µg/mL.

And the IC50 [19]?
Its IC50 is > 20 µg/mL.

And the IC50 [20]?
Its IC50 is > 200 µg/mL.

What about the IC50 [21] of the same compound?
The IC50 was > 200 µg/mL.

And the IC50 [22]?
Its IC50 is > 200 µg/mL.

What about the CC50 [23] of the same compound?
Its CC50 is 27 µg/mL.

And the IC50 [24]?
The IC50 was 20 µg/mL.

What about the IC50 [25] of the same compound?
Its IC50 is > 40 µg/mL.

And the IC50 [26]?
Its IC50 is > 200 µg/mL.
